Assay results reported in ChEMBL document CHEMBL5712908, “A genome-wide RNAi screen reveals essential therapeutic targets of breast cancer stem cells” (2019).
Activity calls are given as the source filed them. The calls are words filed in the database; no cut-off is given here.

Tests used:
SUM149PT [1] = test: Anticancer activity against human SUM149 cells assessed as decrease in ALDHbr cells at 2 nM by LSR2 cytometer analysis; assay type: functional, cell-based
Summary of the method: (§1)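 Cells continuously exposed to drug for 72 h in adherent culture; single-cell suspensions stained with ALDEFLUOR kit and ALDH-high population measured by flow cytometry (LSR2) against a DEAB control. Residual ALDHbr proportion reported (n = 8), mean ± SD, Student's t-test.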

SUM-159-PT [2] = test: Anticancer activity against human SUM159 cells assessed as decrease in ALDHbr cells at 2 nM by LSR2 cytometer analysis; assay type: functional, cell-based; summary of the method: as §1
SUM-159-PT [3] = test: Anticancer activity against human SUM159 cells assessed as decrease primary tumor sphere formation at 2 nM incubated for 72 hrs by Extreme limiting dilution analysis; assay type: functional, cell-based
Summary of the method: (§2)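 Cells given drug (2 nM when combined with other agents) for 72 h in adherent culture, then plated as single cells in ultra-low attachment 96-well plates in serum-free mammary epithelium basal medium at 25/10/5/3/2/1 cells per well (18–36 wells per condition). Wells holding ≥1 sphere at 10 days scored positive. Sphere-forming frequency by extreme limiting dilution analysis, pairwise chi-square, n = 4.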

SUM149PT [4] = test: Anticancer activity against human SUM149 cells assessed as decrease primary tumor sphere formation at 2 nM incubated for 72 hrs by Extreme limiting dilution analysis; assay type: functional, cell-based; summary of the method: as §2
[5] = target: Histone acetyltransferase p300 (Homo sapiens) (UniProt Q09472); test: Inhibition of EP300 in human MDA-MB-436 cells assessed as K-score by measuring ALDHbr cells by LSR2 cytometer; assay type: cell-based
Sequence of Histone acetyltransferase p300 (Homo sapiens) (Q09472 whole entry): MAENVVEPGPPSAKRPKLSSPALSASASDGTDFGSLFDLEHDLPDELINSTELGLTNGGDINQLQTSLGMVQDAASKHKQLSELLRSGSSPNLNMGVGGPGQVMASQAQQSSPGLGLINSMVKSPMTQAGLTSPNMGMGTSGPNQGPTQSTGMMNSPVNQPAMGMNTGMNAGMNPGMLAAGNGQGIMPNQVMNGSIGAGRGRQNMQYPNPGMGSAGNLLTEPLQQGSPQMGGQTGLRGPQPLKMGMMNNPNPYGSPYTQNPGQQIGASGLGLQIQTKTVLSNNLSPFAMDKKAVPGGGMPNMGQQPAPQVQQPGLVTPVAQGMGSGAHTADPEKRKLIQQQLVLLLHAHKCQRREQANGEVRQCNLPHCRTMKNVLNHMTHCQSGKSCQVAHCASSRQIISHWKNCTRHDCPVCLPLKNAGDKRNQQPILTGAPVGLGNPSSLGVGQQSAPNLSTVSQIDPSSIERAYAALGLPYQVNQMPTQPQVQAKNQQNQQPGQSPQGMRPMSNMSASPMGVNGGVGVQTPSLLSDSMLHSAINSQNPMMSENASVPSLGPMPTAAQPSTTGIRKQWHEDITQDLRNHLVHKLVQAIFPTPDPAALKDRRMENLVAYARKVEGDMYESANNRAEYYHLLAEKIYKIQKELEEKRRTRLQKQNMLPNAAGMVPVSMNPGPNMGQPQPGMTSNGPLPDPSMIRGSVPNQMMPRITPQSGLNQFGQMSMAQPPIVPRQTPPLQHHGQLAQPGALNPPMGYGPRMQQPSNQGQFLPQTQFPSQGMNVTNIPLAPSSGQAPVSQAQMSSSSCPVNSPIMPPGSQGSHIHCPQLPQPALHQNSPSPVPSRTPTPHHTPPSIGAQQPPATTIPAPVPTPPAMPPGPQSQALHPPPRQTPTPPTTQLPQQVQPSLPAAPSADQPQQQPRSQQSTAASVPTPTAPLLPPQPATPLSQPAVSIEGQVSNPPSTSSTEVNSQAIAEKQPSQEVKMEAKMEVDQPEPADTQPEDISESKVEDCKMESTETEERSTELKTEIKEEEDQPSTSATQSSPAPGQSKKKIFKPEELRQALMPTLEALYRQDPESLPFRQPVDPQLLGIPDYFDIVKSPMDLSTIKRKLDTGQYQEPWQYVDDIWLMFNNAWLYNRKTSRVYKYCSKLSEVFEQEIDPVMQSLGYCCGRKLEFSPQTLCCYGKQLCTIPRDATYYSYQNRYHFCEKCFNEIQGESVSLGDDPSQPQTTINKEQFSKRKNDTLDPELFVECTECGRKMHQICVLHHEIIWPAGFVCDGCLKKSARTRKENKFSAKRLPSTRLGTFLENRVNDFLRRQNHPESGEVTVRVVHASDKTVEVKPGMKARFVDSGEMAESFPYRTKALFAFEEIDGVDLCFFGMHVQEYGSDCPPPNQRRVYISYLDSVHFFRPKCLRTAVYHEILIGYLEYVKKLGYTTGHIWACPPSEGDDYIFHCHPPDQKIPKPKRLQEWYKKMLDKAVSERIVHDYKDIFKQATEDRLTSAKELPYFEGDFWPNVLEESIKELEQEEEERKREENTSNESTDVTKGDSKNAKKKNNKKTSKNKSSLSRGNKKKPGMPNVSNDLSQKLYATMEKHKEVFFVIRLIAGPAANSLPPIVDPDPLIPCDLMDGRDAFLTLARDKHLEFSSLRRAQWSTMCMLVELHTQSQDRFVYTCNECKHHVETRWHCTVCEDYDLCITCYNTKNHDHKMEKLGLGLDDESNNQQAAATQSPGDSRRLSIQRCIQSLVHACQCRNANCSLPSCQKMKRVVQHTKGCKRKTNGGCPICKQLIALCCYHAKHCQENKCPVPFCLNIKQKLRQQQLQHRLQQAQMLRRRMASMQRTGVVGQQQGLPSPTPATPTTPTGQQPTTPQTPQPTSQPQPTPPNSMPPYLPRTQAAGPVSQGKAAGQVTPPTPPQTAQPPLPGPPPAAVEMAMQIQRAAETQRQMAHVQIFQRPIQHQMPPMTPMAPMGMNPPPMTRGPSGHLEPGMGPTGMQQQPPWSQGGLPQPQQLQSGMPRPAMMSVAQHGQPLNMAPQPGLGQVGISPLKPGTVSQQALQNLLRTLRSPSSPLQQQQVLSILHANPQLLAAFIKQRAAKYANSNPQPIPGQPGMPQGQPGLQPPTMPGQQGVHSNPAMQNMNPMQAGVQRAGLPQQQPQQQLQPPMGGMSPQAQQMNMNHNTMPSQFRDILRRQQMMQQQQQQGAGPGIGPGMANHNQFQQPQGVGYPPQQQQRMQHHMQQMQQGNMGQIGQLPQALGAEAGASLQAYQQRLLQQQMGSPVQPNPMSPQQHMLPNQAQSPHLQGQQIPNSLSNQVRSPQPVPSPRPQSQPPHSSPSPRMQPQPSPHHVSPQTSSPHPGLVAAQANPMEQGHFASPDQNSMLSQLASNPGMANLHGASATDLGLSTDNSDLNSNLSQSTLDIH
Summary of the method: (§3)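 Breast cancer lines exposed continuously for 72 h in adherent culture to a range of doses centred on the MTS-derived IC50 (72 h MTS, absorbance 540 nm). ALDHbr fraction measured by ALDEFLUOR flow cytometry (LSR2) with DEAB control. K-score = linear regression coefficient between untreated condition and the log10 dose at which ALDHbr proportion changes by 50% versus control.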

[6] = target: Histone acetyltransferase p300 (Homo sapiens) (UniProt Q09472); test: Inhibition of EP300 in human S68 cells assessed as K-score by measuring ALDHbr cells by LSR2 cytometer; assay type: cell-based; summary of the method: as §3
[7] = target: Histone acetyltransferase p300 (Homo sapiens) (UniProt Q09472); test: Inhibition of EP300 in human SUM159 cells assessed as K-score by measuring ALDHbr cells by LSR2 cytometer; assay type: cell-based; summary of the method: as §3
[8] = target: Histone acetyltransferase p300 (Homo sapiens) (UniProt Q09472); test: Inhibition of EP300 in human BrCa-MZ-01 cells assessed as K-score by measuring ALDHbr cells by LSR2 cytometer; assay type: cell-based; summary of the method: as §3
[9] = target: Histone acetyltransferase p300 (Homo sapiens) (UniProt Q09472); test: Inhibition of EP300 in human SUM149 cells assessed as K-score by measuring ALDHbr cells by LSR2 cytometer; assay type: cell-based; summary of the method: as §3
Proteasome [10] = test: Inhibition of proteasome in human SUM149 cells assessed as K-score by measuring ALDHbr cells by LSR2 cytometer; conditions: condition breast cancer; summary of the method: as §3
Proteasome [11] = test: Inhibition of proteasome in human BrCa-MZ-01 cells assessed as K-score by measuring ALDHbr cells by LSR2 cytometer; conditions: condition breast cancer; summary of the method: as §3
Proteasome [12] = test: Inhibition of proteasome in human SUM159 cells assessed as K-score by measuring ALDHbr cells by LSR2 cytometer; conditions: condition breast cancer; summary of the method: as §3
Proteasome [13] = test: Inhibition of proteasome in human S68 cells assessed as K-score by measuring ALDHbr cells by LSR2 cytometer; conditions: condition breast cancer; summary of the method: as §3
Proteasome [14] = test: Inhibition of proteasome in human MDA-MB-436 cells assessed as K-score by measuring ALDHbr cells by LSR2 cytometer; conditions: condition breast cancer; summary of the method: as §3
[15] = target: T1, Splicing factor 3B subunit 2 (Homo sapiens) (UniProt Q13435); test: Inhibition of SF3B2 in human S68 cells assessed as K-score by measuring ALDHbr cells by LSR2 cytometer; assay type: cell-based
T1 sequence (whole entry): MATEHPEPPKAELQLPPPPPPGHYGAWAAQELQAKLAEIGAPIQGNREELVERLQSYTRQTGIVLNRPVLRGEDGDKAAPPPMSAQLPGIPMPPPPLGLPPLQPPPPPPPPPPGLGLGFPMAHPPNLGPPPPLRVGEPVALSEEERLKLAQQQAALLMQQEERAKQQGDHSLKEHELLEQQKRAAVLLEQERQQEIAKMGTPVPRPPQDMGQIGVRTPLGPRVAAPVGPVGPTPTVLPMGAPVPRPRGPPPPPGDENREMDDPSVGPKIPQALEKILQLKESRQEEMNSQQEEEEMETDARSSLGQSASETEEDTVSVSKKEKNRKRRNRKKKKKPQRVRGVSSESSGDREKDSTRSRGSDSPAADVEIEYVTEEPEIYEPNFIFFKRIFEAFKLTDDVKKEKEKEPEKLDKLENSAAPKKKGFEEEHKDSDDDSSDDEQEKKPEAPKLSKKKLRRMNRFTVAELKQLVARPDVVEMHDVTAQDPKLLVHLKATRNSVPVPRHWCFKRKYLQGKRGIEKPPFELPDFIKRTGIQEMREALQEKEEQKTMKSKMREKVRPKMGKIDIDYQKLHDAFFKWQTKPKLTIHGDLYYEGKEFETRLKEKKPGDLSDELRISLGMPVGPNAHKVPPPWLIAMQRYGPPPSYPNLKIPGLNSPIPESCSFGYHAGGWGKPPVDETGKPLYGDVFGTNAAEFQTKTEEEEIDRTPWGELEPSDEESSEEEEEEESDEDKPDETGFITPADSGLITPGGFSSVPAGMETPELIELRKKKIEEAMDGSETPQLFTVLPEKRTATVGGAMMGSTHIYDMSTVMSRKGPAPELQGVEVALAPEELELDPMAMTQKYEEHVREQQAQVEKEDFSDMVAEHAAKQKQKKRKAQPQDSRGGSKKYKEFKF
Summary of the method: (§4)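 Cell lines exposed for 72 h in adherent culture to a range of concentrations centred on the MTS-derived IC50. ALDHbr proportion measured by ALDEFLUOR flow cytometry (LSR2). K-score is the linear regression coefficient, on log10-transformed doses, between the untreated condition and the dose predicted to give a 50% decrease or increase in ALDHbr proportion versus control.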

[16] = target: T1, Splicing factor 3B subunit 2 (Homo sapiens); test: Inhibition of SF3B2 in human BrCa-MZ-01 cells assessed as K-score by measuring ALDHbr cells by LSR2 cytometer; assay type: cell-based; summary of the method: as §4
[17] = target: T1, Splicing factor 3B subunit 2 (Homo sapiens); test: Inhibition of SF3B2 in human SUM149 cells assessed as K-score by measuring ALDHbr cells by LSR2 cytometer; assay type: cell-based; summary of the method: as §4
[18] = target: T1, Splicing factor 3B subunit 2 (Homo sapiens); test: Inhibition of SF3B2 in human MDA-MB-436 cells assessed as K-score by measuring ALDHbr cells by LSR2 cytometer; assay type: cell-based; summary of the method: as §4
[19] = target: T1, Splicing factor 3B subunit 2 (Homo sapiens); test: Inhibition of SF3B2 in human SUM159 cells assessed as K-score by measuring ALDHbr cells by LSR2 cytometer; assay type: cell-based; summary of the method: as §4
SUM-159-PT [20] = test: Anticancer activity against human SUM159 cells assessed as decrease in secondary tumor sphere formation incubated for 72 hrs by Extreme limiting dilution analysis; assay type: functional, cell-based
Summary of the method: (§5)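 Cells drug-treated in adherent culture for 72 h, then plated as single cells in ultra-low attachment 96-well plates in serum-free mammary epithelium basal medium. Plating at 25/10/5/3/2/1 cells per well, 18–36 wells per condition. Wells with ≥1 sphere after 10 days scored positive. Secondary spheres were made by dissociating primary spheres. Frequency by ELDA; n = 4; pairwise chi-square test.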

SUM-159-PT [21] = test: Anticancer activity against human SUM159 cells assessed as decrease in primary tumor sphere formation incubated for 72 hrs by Extreme limiting dilution analysis; assay type: functional, cell-based; summary of the method: as §5

`CC(=O)O[C@@]12CO[C@@H]1C[C@H](O)[C@@]1(C)C(=O)[C@H](O)C3=C(C)[C@@H](OC(=O)[C@H](O)[C@@H](NC(=O)OC(C)(C)C)c4ccccc4)C[C@@](O)([C@@H](OC(=O)c4ccccc4)[C@H]21)C3(C)C` was tested, and the Activity (SUM149PT [1]) was “inactive”, the Activity (SUM-159-PT [2]) was “inactive” and the Activity (SUM-159-PT [3]) was “inactive”. For the same compound, the Activity (SUM149PT [4]) was “inactive”.
In the case of `COc1ccc(CCc2nc3cc(-c4c(C)noc4C)ccc3n2C[C@H](C)N2CCOCC2)cc1Cl`, the Activity [5] was -0.04, the Activity [6] was 0.08 and the Activity [7] was -0.02. It also gave an Activity [8] of -0.01 and an Activity [9] of 0.1.
For `CC(C)C[C@H](NC(=O)[C@H](Cc1ccccc1)NC(=O)c1cnccn1)B(O)O` [BORTEZOMIB], the Activity (Proteasome [10]) was -0.11, the Activity (Proteasome [11]) was -0.07 and the Activity (Proteasome [12]) was 0.07. The Activity (Proteasome [13]) was -0.14 and the Activity (Proteasome [14]) was -0.06.
Work on `CO[C@]1(C)C[C@@]2(CO2)[C@H](O)[C@@H](/C=C/C(C)=C/C[C@@H]2O[C@H](C)[C@H](NC(=O)/C=C\[C@H](C)OC(C)=O)C[C@@H]2C)O1` yielded an Activity [15] of -0.16, an Activity [16] of 0.05 and an Activity [17] of -0.19. It also gave an Activity [18] of -0.15 and an Activity [19] of 0.25.
For `CC#C[C@]1(O)CC[C@H]2[C@@H]3CCC4=CC(=O)CCC4=C3[C@@H](c3ccc(N(C)C)cc3)C[C@@]21C`, the Activity (SUM-159-PT [20]) was “Active” and the Activity (SUM-159-PT [21]) was “Active”.
For `CC(C)C[C@H](NC(=O)[C@H](CCc1ccccc1)NC(=O)CN1CCOCC1)C(=O)N[C@@H](Cc1ccccc1)C(=O)N[C@@H](CC(C)C)C(=O)[C@@]1(C)CO1` [CARFILZOMIB], the Activity (Proteasome [10]) was -0.03, the Activity (Proteasome [11]) was -0.08 and the Activity (Proteasome [12]) was 0.01. The Activity (Proteasome [13]) was -0.09 and the Activity (Proteasome [14]) was -0.08.
